{"source": "ChEMBL document CHEMBL1806430", "about": "“Novel aliphatic N-oxide of naphthalimides as fluorescent markers for hypoxic cells in solid tumor” (Eur J Med Chem, 2011)", "key": {"[1]": {"test_system": "V79", "assay": "Drug uptake in hypoxic-chinese hamster V79 379A cells assessed as accumulation of fluorescent N-Oxide 3-amino-1,8-naphthalimide metabolites at 10^-4 M after 4.5 hrs by fluorescent microscopic analysis", "assay_type": "ADME, cell-based, Cricetulus griseus", "settings": "100 µM; call rule not given here", "procedure,_shortened": "(§1)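 V79 379A cells grown as suspension cultures in Eagle's MEM (suspension-modified, Earle's salts) with 7.5% fetal calf serum. Compound added at 10^-4 M, DMSO 1% final or less. Incubated 4.5 h at 37 °C under nitrogen + 5% CO2 (hypoxic) or air + 5% CO2 (oxic). Cells centrifuged, PBS-washed, resuspended in PBS, then imaged by fluorescence microscopy, excitation 410 nm, 1000×.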"}, "[2]": {"test_system": "V79", "assay": "Drug uptake in oxic-chinese hamster V79 379A cells assessed as accumulation of fluorescent N-Oxide 3-amino-1,8-naphthalimide metabolite at 10^-4 M after 4.5 hrs by fluorescent microscopic analysis", "assay_type": "ADME, cell-based, Cricetulus griseus", "settings": "100 µM", "procedure,_shortened": "as §1"}, "[3]": {"test_system": "V79", "assay": "Ratio drug uptake in chinese hamster V79 379A cells in hypoxic to oxic condition assessed as accumulation of fluorescent N-Oxide 3-amino-1,8-naphthalimide metabolites at 10^-4 M after 4.5 hrs by fluorescent microscopic analysis", "assay_type": "ADME, cell-based, Cricetulus griseus", "settings": "100 µM", "procedure,_shortened": "(§2)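 Hypoxic/oxic fluorescence ratio in V79 379A suspension cultures (MEM, 7.5% FCS). Cells given 10^-4 M compound (DMSO ≤1% final) at 37 °C under N2 + 5% CO2 or air + 5% CO2. Samples taken over a time course, centrifuged, PBS-washed and resuspended. Fluorescence read by microplate reader (\"fluorescence scan ascent\"); ratio taken at about 4.5 h.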"}, "[4]": {"test_system": "Nucleic Acid", "assay": "Binding affinity to calf thymus DNA assessed as binding constant", "assay_type": "nucleic-acid assay", "settings": "Bos taurus", "procedure,_shortened": "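Fluorescence titration: compound at 10 × 10^-6 M in 20 mM Tris–HCl pH 7.5 at room temperature, with calf thymus DNA added in rising amounts (0–400 × 10^-6 M). Excitation 460 nm; emission spectra recorded.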"}, "[5]": {"test_system": "V79", "assay": "Drug uptake in hypoxic-chinese hamster V79 379A cells assessed as accumulation of fluorescent N-Oxide Benzo[k,l]thioxanthene-3,4-naphthalimide metabolites at 10^-4 M after 4.5 hrs by fluorescent microscopic analysis", "assay_type": "ADME, cell-based, Cricetulus griseus", "settings": "100 µM", "procedure,_shortened": "as §1"}, "[6]": {"test_system": "V79", "assay": "Drug uptake in oxic-chinese hamster V79 379A cells assessed as accumulation of fluorescent N-Oxide Benzo[k,l]thioxanthene-3,4-naphthalimide metabolite at 10^-4 M after 4.5 hrs by fluorescent microscopic analysis", "assay_type": "ADME, cell-based, Cricetulus griseus", "settings": "100 µM", "procedure,_shortened": "as §1"}, "[7]": {"test_system": "V79", "assay": "Ratio drug uptake in chinese hamster V79 379A cells in hypoxic to oxic condition assessed as accumulation of fluorescent N-Oxide Benzo[k,l]thioxanthene-3,4-naphthalimide metabolites at 10^-4 M after 4.5 hrs by fluorescent microscopic analysis", "assay_type": "ADME, cell-based, Cricetulus griseus", "settings": "100 µM", "procedure,_shortened": "as §2"}, "[8]": {"test_system": "V79", "assay": "Ratio drug uptake in chinese hamster V79 379A cells in hypoxic to oxic condition assessed as accumulation of fluorescent N-Oxide Benzo[b]xanthene [2,1-c]naphthalimide metabolites at 10^-4 M after 4.5 hrs by fluorescent microscopic analysis", "assay_type": "ADME, cell-based, Cricetulus griseus", "settings": "100 µM", "procedure,_shortened": "as §2"}, "[9]": {"test_system": "V79", "assay": "Ratio drug uptake in chinese hamster V79 379A cells in hypoxic to oxic condition assessed as accumulation of fluorescent N-Oxide Benzo[k,l]xanthene-3,4-naphthalimide metabolites at 10^-4 M after 4.5 hrs by fluorescent microscopic analysis", "assay_type": "ADME, cell-based, Cricetulus griseus", "settings": "100 µM", "procedure,_shortened": "as §2"}, "[10]": {"test_system": "V79", "assay": "Drug uptake in hypoxic-chinese hamster V79 379A cells assessed as accumulation of fluorescent N-Oxide 3-nitro-1,8-naphthalimide metabolites at 10^-4 M after 4.5 hrs by fluorescent microscopic analysis", "assay_type": "ADME, cell-based, Cricetulus griseus", "settings": "100 µM", "procedure,_shortened": "as §1"}, "[11]": {"test_system": "V79", "assay": "Ratio drug uptake in chinese hamster V79 379A cells in hypoxic to oxic condition assessed as accumulation of fluorescent N-Oxide 3-nitro-1,8-naphthalimide metabolites at 10^-4 M after 4.5 hrs by fluorescent microscopic analysis", "assay_type": "ADME, cell-based, Cricetulus griseus", "settings": "100 µM", "procedure,_shortened": "as §2"}, "[12]": {"test_system": "V79", "assay": "Drug uptake in oxic-chinese hamster V79 379A cells assessed as accumulation of fluorescent N-Oxide 3-nitro-1,8-naphthalimide metabolite at 10^-4 M after 4.5 hrs by fluorescent microscopic analysis", "assay_type": "ADME, cell-based, Cricetulus griseus", "settings": "100 µM", "procedure,_shortened": "as §1"}}, "data": [{"smiles": "C[N+](C)([O-])CCN1C(=O)c2cccc3cc(N)cc(c23)C1=O", "values": [{"measurement": "Drug uptake", "setting": "[1]", "result": "Active"}, {"measurement": "Drug uptake", "setting": "[2]", "result": "Not Active"}, {"measurement": "Ratio", "setting": "[3]", "result": 8.4}]}, {"smiles": "C[N+](C)([O-])CCn1c(=O)c2ccc3sc4ccccc4c4ccc(c1=O)c2c34", "values": [{"measurement": "K", "setting": "[4]", "result": 6.62, "unit": "×10³ /M"}, {"measurement": "Drug uptake", "setting": "[5]", "result": "Active"}, {"measurement": "Drug uptake", "setting": "[6]", "result": "Not Active"}, {"measurement": "Ratio", "setting": "[7]", "result": 1.75}]}, {"smiles": "C[N+](C)([O-])CCN1C(=O)c2cccc3c2c(cc2c4ccccc4sc32)C1=O", "values": [{"measurement": "Ratio", "setting": "[8]", "result": 5.2}]}, {"smiles": "C[N+](C)([O-])CCn1c(=O)c2ccc3oc4ccccc4c4ccc(c1=O)c2c34", "values": [{"measurement": "Ratio", "setting": "[9]", "result": 1.5}]}, {"smiles": "C[N+](C)([O-])CCN1C(=O)c2cccc3cc([N+](=O)[O-])cc(c23)C1=O", "values": [{"measurement": "Drug uptake", "setting": "[10]", "result": "Active"}, {"measurement": "Ratio", "setting": "[11]", "result": 17}, {"measurement": "Drug uptake", "setting": "[12]", "result": "Not Active"}]}, {"smiles": "CN(C)CCn1c(=O)c2ccc3sc4ccccc4c4ccc(c1=O)c2c34", "values": [{"measurement": "K", "setting": "[4]", "result": 2.9, "unit": "×10⁵ /M"}]}]}
